Source: ChEMBL document CHEMBL3351670, “Discovery of Tröger's base analogues as selective inhibitors against human breast cancer cell line: design, synthesis and cytotoxic evaluation” (Eur J Med Chem, 2014)

How the values were obtained:
Assay type in all cases: functional, cell-based
SK-N-SH = assay: Cytotoxicity against human SK-N-SH cells assessed as growth inhibition after 48 hrs by MTT assay
Summary of the method: (§1)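 MTT assay in triplicate. Cells were seeded at 10,000 cells/[…] per well in medium with 10% serum and allowed to adhere for 24 h in a humid 5% CO₂ chamber. After 48 h, MTT solution was added and cells were incubated 2 h more. Medium was then removed and DMSO added to dissolve the formazan. IC50 was taken as the concentration giving 50% growth inhibition.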

A549 = assay: Cytotoxicity against human A549 cells assessed as growth inhibition after 48 hrs by MTT assay; conditions: A549, 48 h; summary of the method: as §1
MDA-MB-231 = assay: Cytotoxicity against human MDA-MB-231 cells assessed as growth inhibition after 48 hrs by MTT assay; conditions: MDA-MB-231, 48 h; summary of the method: as §1

Structure (SMILES): COc1cccc2c1C(=O)c1c(O)c3c(c(O)c1C2=O)C[C@@](O)(C(=O)CO)C[C@@H]3O[C@H]1C[C@H](N)[C@H](O)[C@H](C)O1 [DOXORUBICIN]
- IC50 (SK-N-SH): 8.5 µM
- IC50 (A549): 8.05 µM
- IC50 (MDA-MB-231): 5.96 µM

Structure (SMILES): CN(C)C1N2Cc3cc(OCCN4CCOCC4)ccc3N1Cc1cc(OCCN3CCOCC3)ccc12
- IC50 (MDA-MB-231): 4.79 µM

Structure (SMILES): CC(C)c1ccc2c(c1)CN1c3ccc(C(C)C)cc3CN2C1N(C)C
- IC50 (SK-N-SH): > 100 µM
- IC50 (A549): > 100 µM
- IC50 (MDA-MB-231): 57.5 µM

Structure (SMILES): COc1ccc2c(c1)CN1c3ccc(OC)cc3CN2C1N(C)c1ccc(C)cc1
- IC50 (SK-N-SH): > 100 µM
- IC50 (A549): > 100 µM
- IC50 (MDA-MB-231): 10.7 µM

Structure (SMILES): Clc1ccc(C(c2ccccc2)N2CCN(CCOc3ccc4c(c3)CN3CN4Cc4cc(OCCN5CCN(C(c6ccccc6)c6ccc(Cl)cc6)CC5)ccc43)CC2)cc1 (racemic)
- IC50 (MDA-MB-231): 57.9 µM

Structure (SMILES): CN(C)C1N2Cc3cc(OCCn4ccnc4)ccc3N1Cc1cc(OCCn3ccnc3)ccc12
- IC50 (MDA-MB-231): > 100 µM

Structure (SMILES): Cc1ccc2c(c1)CN1c3ccc(C)cc3CN2C1N(C)c1ccccc1
- IC50 (SK-N-SH): > 100 µM
- IC50 (A549): > 100 µM
- IC50 (MDA-MB-231): 72.3 µM

Structure (SMILES): COc1ccc2c(c1)CN1CN2Cc2cc(OC)ccc21
- IC50 (SK-N-SH): > 100 µM
- IC50 (A549): > 100 µM
- IC50 (MDA-MB-231): > 100 µM

Structure (SMILES): c1cn(CCOc2ccc3c(c2)CN2CN3Cc3cc(OCCn4ccnc4)ccc32)cn1
- IC50 (MDA-MB-231): 42.6 µM

Structure (SMILES): c1cc2c(cc1OCCN1CCOCC1)CN1CN2Cc2cc(OCCN3CCOCC3)ccc21
- IC50 (MDA-MB-231): 4.29 µM

Structure (SMILES): CC(C)(C)OC(=O)N1CCN(CCOc2ccc3c(c2)CN2CN3Cc3cc(OCCN4CCN(C(=O)OC(C)(C)C)CC4)ccc32)CC1
- IC50 (MDA-MB-231): 5.15 µM

Structure (SMILES): Brc1ccc2c(c1)CN1c3ccc(Br)cc3CN2C1N1CCCCC1
- IC50 (SK-N-SH): > 100 µM
- IC50 (A549): > 100 µM
- IC50 (MDA-MB-231): > 100 µM

Structure (SMILES): COc1ccccc1N1CCN(CCOc2ccc3c(c2)CN2CN3Cc3cc(OCCN4CCN(c5ccccc5OC)CC4)ccc32)CC1
- IC50 (MDA-MB-231): 5.8 µM

Structure (SMILES): Ic1ccc2c(c1)CN1c3ccc(I)cc3CN2C1N1CCOCC1
- IC50 (SK-N-SH): > 100 µM
- IC50 (A549): > 100 µM
- IC50 (MDA-MB-231): > 100 µM

Structure (SMILES): CN(C)C1N2Cc3cc(OCCn4cncn4)ccc3N1Cc1cc(OCCn3cncn3)ccc12
- IC50 (MDA-MB-231): 40.4 µM

Structure (SMILES): COc1cc2c(cc1OC)N1Cc3cc(OC)c(OC)cc3N(C2)C1N(C)C
- IC50 (SK-N-SH): > 100 µM
- IC50 (A549): > 100 µM
- IC50 (MDA-MB-231): 78.1 µM

Structure (SMILES): CN(C)C1N2Cc3cc(Br)ccc3N1Cc1cc(Br)ccc12
- IC50 (SK-N-SH): > 100 µM
- IC50 (A549): > 100 µM
- IC50 (MDA-MB-231): > 100 µM

Structure (SMILES): Cc1ccc(N(C)C2N3Cc4cc(Br)ccc4N2Cc2cc(Br)ccc23)cc1
- IC50 (SK-N-SH): > 100 µM
- IC50 (A549): > 100 µM
- IC50 (MDA-MB-231): > 100 µM

Structure (SMILES): Cc1ccc2c(c1)CN1c3ccc(C)cc3CN2C1N(C)C
- IC50 (SK-N-SH): > 100 µM
- IC50 (A549): > 100 µM
- IC50 (MDA-MB-231): 61.8 µM

Structure (SMILES): Ic1ccc2c(c1)CN1c3ccc(I)cc3CN2C1N1CCCCC1
- IC50 (SK-N-SH): > 100 µM
- IC50 (A549): > 100 µM
- IC50 (MDA-MB-231): > 100 µM

Structure (SMILES): c1ccc(CC2CCN(CCOc3ccc4c(c3)CN3CN4Cc4cc(OCCN5CCC(Cc6ccccc6)CC5)ccc43)CC2)cc1
- IC50 (MDA-MB-231): 64.1 µM

Structure (SMILES): Cc1ccc2c(c1)CN1c3ccc(C)cc3CN2C1N1CCCCC1
- IC50 (SK-N-SH): 12.2 µM
- IC50 (A549): > 100 µM
- IC50 (MDA-MB-231): 82.4 µM

Structure (SMILES): COc1cc2c(cc1OC)N1Cc3cc(OC)c(OC)cc3N(C2)C1N(C)c1ccccc1
- IC50 (SK-N-SH): > 100 µM
- IC50 (A549): > 100 µM
- IC50 (MDA-MB-231): 86.8 µM

Structure (SMILES): Fc1ccc(N2CCN(CCOc3ccc4c(c3)CN3CN4Cc4cc(OCCN5CCN(c6ccc(F)cc6)CC5)ccc43)CC2)cc1
- IC50 (MDA-MB-231): 4.82 µM

Structure (SMILES): Cc1ccc2c(c1)CN1c3ccc(C)cc3CN2C1N1CCOCC1
- IC50 (SK-N-SH): > 100 µM
- IC50 (A549): > 100 µM
- IC50 (MDA-MB-231): > 100 µM

Structure (SMILES): c1ncn(CCOc2ccc3c(c2)CN2CN3Cc3cc(OCCn4cncn4)ccc32)n1
- IC50 (MDA-MB-231): > 100 µM

Structure (SMILES): CN(c1ccccc1)C1N2Cc3cc(Br)ccc3N1Cc1cc(Br)ccc12
- IC50 (SK-N-SH): > 100 µM
- IC50 (A549): > 100 µM
- IC50 (MDA-MB-231): 14.3 µM

Structure (SMILES): c1ccc(-n2nnnc2SCCOc2ccc3c(c2)CN2CN3Cc3cc(OCCSc4nnnn4-c4ccccc4)ccc32)cc1
- IC50 (MDA-MB-231): > 100 µM

Structure (SMILES): COc1ccc2c(c1)CN1c3ccc(OC)cc3CN2C1N(C)C
- IC50 (SK-N-SH): > 100 µM
- IC50 (A549): > 100 µM
- IC50 (MDA-MB-231): > 100 µM

Structure (SMILES): CN(C)C1N2Cc3ccccc3N1Cc1ccccc12
- IC50 (SK-N-SH): > 100 µM
- IC50 (A549): > 100 µM
- IC50 (MDA-MB-231): > 100 µM
